Source: PubChem
This is one part of a sample in which hits are shown more often than they occur.
UPR XBP1 act – adaptive UPR (XBP1) activation. CHO-XBP1 luciferase reporter, IRE1-XBP1 UPR activation, luminescence; percent of tunicamycin response, DMSO as zero. activation, % at 20 µM. 330,000 tested, 0.33% active. AID 463104;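 active = versus positive control, 20 µM dose yields 30% or more activation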;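 note: 100% = tunicamycin at 10 µg/mL and 0% = DMSO only wells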
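Material: CHO-XBP1 cells stably carrying IRE1-XBP1-driven luciferase reporter / Amount: 1000 cells per well / Compound: 20 µM, 1% DMSO / Times: 6 h treatment, 37 °C / Detection: luciferase luminescence / Measure: % activation of reporter signal versus tunicamycin and DMSO controls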
UPR CHOP act – apoptotic UPR (CHOP) activation. 330,000 tested, 0.34% active. CHO-CHOP luciferase reporter, luminescence; percent of tunicamycin response over DMSO baseline. activation, % at 10 µM;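 active = at 10 µM dose, activation of 40% or more, normalized to positive control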;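 note: 100% = tunicamycin at 10 µg/mL and 0% = DMSO alone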
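System: CHO CHOP reporter cells. Amount: 500 cells per well. Buffer or medium: F12 medium, 10% FBS. Compound dosing: one dose, 10 µM in 0.5% DMSO. Incubation: 6 h compound exposure at 37 °C after overnight seeding. Technique: Steady-Glo luciferase luminescence. Benchmarks: tunicamycin and DMSO controls.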
Jurkat NFkB inh – inhibitors of the PMA/ionomycin-induced NF-kB reporter in Jurkat cells | PMA/ionomycin-induced NF-kB luciferase reporter, luminescence | inhibition, % at 4 µM | 330,000 tested, 0.53% active; in the data active = inhibition above about 50%
697 NFkB inh – lowers PMA/ionomycin-induced NF-kB signal in 697 B cells | 697 B-cell NF-kB luciferase reporter, 16 h | inhibition, % at 4 µM | 330,000 tested, 0.33% active | AID 435022; in the data active = inhibition above about 35%
CHOP inh – CHOP inhibition in unfolded protein response; inhibition, % at 10 µM; 220,000 tested, 3.8% active; CHO-K1 CHOP-promoter luciferase, tunicamycin-induced, 15-18 h; AID 2732;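 active = compounds that reduced the stress-induced luciferase reporter signal by more than about 70% of percent inhibition, limit read from the data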;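 note: 0% = tunicamycin plus vehicle and 100% = wells without tunicamycin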
* = called active by the depositor.

COc1ccc(Nc2c3c(nc4ccccc24)CCC3)c(OC)c1 was read as UPR XBP1 act 0, UPR CHOP act -1, Jurkat NFkB inh 43 and 697 NFkB inh -23.
For Cc1ccccc1OCC(O)CN1CCN(c2ccc(Cl)cc2)CC1 (centres undefined) the results were UPR XBP1 act -2, UPR CHOP act 1, Jurkat NFkB inh 5, 697 NFkB inh 11 and CHOP inh 82*.
`Cc1cc(OC(=O)N2CCCCC2)cc(C)c1Cl` gave UPR XBP1 act 0, UPR CHOP act 0, Jurkat NFkB inh -1, 697 NFkB inh -4 and CHOP inh 76*.
Screening O=C(Nc1ccc(F)cc1)Nc1nnc(COc2ccccc2F)s1 returned UPR XBP1 act -3, UPR CHOP act 4, Jurkat NFkB inh -6, 697 NFkB inh -6 and CHOP inh 27.
Cc1ccc(NC(=O)C2CCCN(S(=O)(=O)c3ccc(-n4cnnn4)cc3)C2)cc1 (centres undefined) was read as UPR XBP1 act -2, UPR CHOP act 0, Jurkat NFkB inh 0 and 697 NFkB inh 13.
For CC1Cc2ccccc2N1S(=O)(=O)c1cccc(C(=O)c2nccn2C)c1 (centres undefined) the results were UPR XBP1 act -7, UPR CHOP act -1, Jurkat NFkB inh -9, 697 NFkB inh -41 and CHOP inh 17.
CCNCC(=O)N1c2ccccc2CCc2ccc(NC(=O)OC(C)C)cc21 was read as UPR XBP1 act -1, UPR CHOP act 3, Jurkat NFkB inh -2 and 697 NFkB inh -26.
`O=C(NC1CCCCC1)c1ccc(S(=O)(=O)NCc2ccco2)cc1` gave UPR XBP1 act 2, UPR CHOP act 1, Jurkat NFkB inh -8, 697 NFkB inh -8 and CHOP inh 8.
CCCCc1c(C)c2cc(C)ccc2[nH]c1=O was read as UPR XBP1 act 0, UPR CHOP act -2, Jurkat NFkB inh -13, 697 NFkB inh -20 and CHOP inh 79*.
`COc1ccc(CN2CCCC(C(=O)c3ccc4c(c3)OCO4)C2)c(F)c1` (centres undefined) gave UPR XBP1 act -4, UPR CHOP act -1, Jurkat NFkB inh 2 and 697 NFkB inh 1.
`CCC(C(=O)OC)n1cnc2c(nnn2-c2ccc(C)cc2)c1=O` (centres undefined) gave UPR XBP1 act 2, UPR CHOP act 1, Jurkat NFkB inh 8 and 697 NFkB inh 8.
NC(=NC(=O)c1ccc(OCC(F)(F)F)nc1)c1ccccc1 was read as UPR XBP1 act -1, UPR CHOP act 0, Jurkat NFkB inh -30, 697 NFkB inh -17 and CHOP inh 25.
`O=C(COc1ccc(Cl)cc1Br)Nc1nnc(C2CC2)s1` gave UPR XBP1 act 2, UPR CHOP act 6, Jurkat NFkB inh -12 and 697 NFkB inh 2.
`COCCn1c(-c2ccc(OC(F)(F)C(F)C(F)(F)F)cc2)nc2c1c(=O)[nH]c(=O)n2CC(C)C` (centres undefined) gave UPR XBP1 act -2, UPR CHOP act -2, Jurkat NFkB inh -14, 697 NFkB inh -7 and CHOP inh 73*.
Cc1ccc(NC(=O)CN2C(=O)NC3(CCCCC3C)C2=O)cc1S(=O)(=O)N1CCCCC1 (centres undefined) was read as UPR XBP1 act 2, UPR CHOP act 1, Jurkat NFkB inh 7 and 697 NFkB inh -13.
Screening COc1cc2[nH]c(=O)n(CCC(=O)N3CCN(c4cccc(C)c4C)CC3)c(=O)c2cc1OC returned UPR XBP1 act 2, UPR CHOP act 0, Jurkat NFkB inh -7, 697 NFkB inh -13 and CHOP inh 93*.
CCCCCCCNC(=O)C1(CC2CC(c3ccc(Cl)cc3)=NO2)CCN(C(=O)c2cc(OCC)c(OCC)c(OCC)c2)CC1 (centres undefined) was read as UPR XBP1 act 0, UPR CHOP act 5, Jurkat NFkB inh 46 and 697 NFkB inh 6.
`OC(CN1CCN(c2ccccc2)CC1)Cn1c2ccccc2c2ccccc21` (centres undefined) gave UPR XBP1 act -3, UPR CHOP act 1, Jurkat NFkB inh -11, 697 NFkB inh -25 and CHOP inh 80*.
For CC(C)(C)OC(=O)C(Cc1ccc(OC(C)(C)C)cc1)NC(=O)CNC(=O)OCc1ccccc1 (centres undefined) the results were UPR XBP1 act -2, UPR CHOP act -2, Jurkat NFkB inh -10, 697 NFkB inh -15 and CHOP inh 74*.
CC(C)Cn1cnc2c(c(-c3ccccc3)c(-c3ccccc3)n2Cc2ccco2)c1=N was read as UPR XBP1 act 4, UPR CHOP act 3, Jurkat NFkB inh 30, 697 NFkB inh -29 and CHOP inh 48.
